Experimental data published in the M2OR odorant receptor database.

Key:
Conditions in all cases: stereoisomer not certain
OR6C76 (Homo sapiens) = OR6C76 (Homo sapiens) (UniProt A6NM76)
Method in brief: (§1)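 Whether a receptor–molecule pair is responsive (active) rests on the original authors' judgment that its measured signal was statistically different from baseline. Pairs without that judgment are non-responsive (inactive). Sources used varied assay methods, commonly transient luciferase assays in mammalian cell lines.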

OR6F1 (Homo sapiens) = OR6F1 (Homo sapiens) (UniProt Q8NGZ6)
Method in brief: as §1

OR6J1 (Homo sapiens) [1] = target: OR6J1 (Homo sapiens) (UniProt Q8NGC5)
Method in brief: as §1
Target sequence in this assay (Q8NGC5 whole entry S250P): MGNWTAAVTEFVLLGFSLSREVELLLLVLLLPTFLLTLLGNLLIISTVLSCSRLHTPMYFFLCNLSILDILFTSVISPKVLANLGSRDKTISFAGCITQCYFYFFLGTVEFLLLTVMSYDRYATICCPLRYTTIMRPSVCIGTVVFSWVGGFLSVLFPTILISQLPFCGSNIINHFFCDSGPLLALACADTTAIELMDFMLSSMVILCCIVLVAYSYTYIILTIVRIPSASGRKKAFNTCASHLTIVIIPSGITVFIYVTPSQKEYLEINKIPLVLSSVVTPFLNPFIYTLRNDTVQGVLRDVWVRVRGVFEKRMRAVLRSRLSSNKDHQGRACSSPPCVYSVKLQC

OR6K2 (Homo sapiens) = OR6K2 (Homo sapiens) (UniProt Q8NGY2)
Method in brief: as §1

OR6K3 (Homo sapiens) = OR6K3 (Homo sapiens) (UniProt Q8NGY3)
Method in brief: as §1

OR6K6 (Homo sapiens) = OR6K6 (Homo sapiens) (UniProt Q8NGW6)
Method in brief: as §1

OR6M1 (Homo sapiens) = OR6M1 (Homo sapiens) (UniProt Q8NGM8)
Method in brief: as §1

OR6J1 (Homo sapiens) [2] = target: OR6J1 (Homo sapiens) (UniProt Q8NGC5); remark: listed apart in the source
Method in brief: as §1
Target sequence in this assay (Q8NGC5 whole entry): as the sequence (Q8NGC5 whole entry S250P) above, with P250S counted along it

OR6K3 = tested on: OR6K3
Method in brief: as §1

OR6M1 R224C = tested on: OR6M1 R224C
Method in brief: as §1

Measured: odorant receptor agonist call;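 further: active if original authors judged signal statistically different from baseline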

OR6C76 (Homo sapiens), sequence (A6NM76 whole entry): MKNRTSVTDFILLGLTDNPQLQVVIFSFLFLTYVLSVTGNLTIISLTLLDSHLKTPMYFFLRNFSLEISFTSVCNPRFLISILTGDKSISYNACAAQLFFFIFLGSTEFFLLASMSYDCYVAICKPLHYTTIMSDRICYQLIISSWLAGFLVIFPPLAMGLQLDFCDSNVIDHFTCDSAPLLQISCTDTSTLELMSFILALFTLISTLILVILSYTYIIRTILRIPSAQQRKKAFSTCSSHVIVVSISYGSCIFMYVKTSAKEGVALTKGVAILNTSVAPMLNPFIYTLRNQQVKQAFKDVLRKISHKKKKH
OR6M1 (Homo sapiens), sequence (Q8NGM8 whole entry): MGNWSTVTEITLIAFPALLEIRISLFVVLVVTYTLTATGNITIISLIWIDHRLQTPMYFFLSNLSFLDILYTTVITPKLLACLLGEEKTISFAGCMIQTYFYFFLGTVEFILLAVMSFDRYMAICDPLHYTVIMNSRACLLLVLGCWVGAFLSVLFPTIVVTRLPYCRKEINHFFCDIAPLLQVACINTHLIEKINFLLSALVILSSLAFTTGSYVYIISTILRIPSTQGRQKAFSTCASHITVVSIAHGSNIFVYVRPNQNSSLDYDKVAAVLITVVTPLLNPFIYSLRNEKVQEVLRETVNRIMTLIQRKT
OR6K2 (Homo sapiens), sequence (Q8NGY2 whole entry): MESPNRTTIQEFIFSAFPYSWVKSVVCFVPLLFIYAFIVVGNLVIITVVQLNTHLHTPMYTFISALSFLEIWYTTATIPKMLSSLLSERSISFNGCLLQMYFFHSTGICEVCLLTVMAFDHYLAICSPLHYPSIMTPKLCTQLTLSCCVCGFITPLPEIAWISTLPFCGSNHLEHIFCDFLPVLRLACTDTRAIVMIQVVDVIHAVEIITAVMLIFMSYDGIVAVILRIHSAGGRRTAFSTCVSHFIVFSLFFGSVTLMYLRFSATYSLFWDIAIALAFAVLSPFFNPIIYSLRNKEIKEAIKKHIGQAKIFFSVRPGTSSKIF
OR6F1 (Homo sapiens), sequence (Q8NGZ6 whole entry): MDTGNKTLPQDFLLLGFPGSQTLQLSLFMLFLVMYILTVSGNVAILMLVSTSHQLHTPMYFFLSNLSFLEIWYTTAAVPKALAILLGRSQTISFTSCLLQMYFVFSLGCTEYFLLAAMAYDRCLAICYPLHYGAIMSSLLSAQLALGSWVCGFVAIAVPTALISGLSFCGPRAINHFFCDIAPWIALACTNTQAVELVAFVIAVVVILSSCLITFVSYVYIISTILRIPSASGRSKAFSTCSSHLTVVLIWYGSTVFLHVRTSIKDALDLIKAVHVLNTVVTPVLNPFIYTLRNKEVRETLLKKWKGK
OR6K6 (Homo sapiens), sequence (Q8NGW6 whole entry): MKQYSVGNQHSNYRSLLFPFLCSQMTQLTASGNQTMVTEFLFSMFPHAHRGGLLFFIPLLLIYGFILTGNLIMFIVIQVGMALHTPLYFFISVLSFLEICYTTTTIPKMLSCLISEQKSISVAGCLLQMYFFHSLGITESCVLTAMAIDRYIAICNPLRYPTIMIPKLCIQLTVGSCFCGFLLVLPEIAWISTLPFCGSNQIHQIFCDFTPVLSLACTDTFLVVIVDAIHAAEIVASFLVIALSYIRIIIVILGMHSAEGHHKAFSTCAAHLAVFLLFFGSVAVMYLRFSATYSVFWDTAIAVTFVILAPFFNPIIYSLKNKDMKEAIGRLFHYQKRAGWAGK
OR6K3, sequence (as listed by the source): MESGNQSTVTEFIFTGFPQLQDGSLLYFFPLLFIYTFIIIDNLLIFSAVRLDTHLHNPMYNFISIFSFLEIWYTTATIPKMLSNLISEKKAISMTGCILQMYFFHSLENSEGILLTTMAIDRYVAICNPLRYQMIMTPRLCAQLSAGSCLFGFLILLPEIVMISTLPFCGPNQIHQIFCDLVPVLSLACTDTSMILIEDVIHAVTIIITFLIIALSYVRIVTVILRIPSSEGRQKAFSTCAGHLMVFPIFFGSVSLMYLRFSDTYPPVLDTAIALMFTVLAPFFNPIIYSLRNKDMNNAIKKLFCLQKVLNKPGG
OR6M1 R224C, sequence (as listed by the source, stated change not applied): as the sequence (Q8NGM8 whole entry) above, with R224C counted along it
OR6K3 (Homo sapiens), sequence (Q8NGY3 whole entry): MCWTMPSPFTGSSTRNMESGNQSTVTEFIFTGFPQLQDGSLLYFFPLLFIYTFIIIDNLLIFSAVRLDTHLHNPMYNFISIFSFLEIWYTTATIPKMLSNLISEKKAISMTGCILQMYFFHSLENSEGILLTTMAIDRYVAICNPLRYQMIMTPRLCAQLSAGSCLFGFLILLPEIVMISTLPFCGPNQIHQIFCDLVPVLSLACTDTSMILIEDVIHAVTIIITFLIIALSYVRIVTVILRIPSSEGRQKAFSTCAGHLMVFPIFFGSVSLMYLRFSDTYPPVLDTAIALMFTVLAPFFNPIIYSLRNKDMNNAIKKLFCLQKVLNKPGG

Cc1c([N+](=O)[O-])c(C)c([N+](=O)[O-])c(C(C)(C)C)c1[N+](=O)[O-]
not listed: OR6J1 (Homo sapiens) [2] | OR6K3 | OR6M1 R224C
inactive: all other assays above

C=CCOC(=O)Cc1ccccc1
not listed: OR6J1 (Homo sapiens) [1] | OR6K3 (Homo sapiens)
inactive: all other assays above
